From ChEMBL document CHEMBL1124057, “Synthesis of arginine-vasopressins, modified in positions 1 and 2, as antagonists of the vasopressor response to the parent hormone” (J Med Chem, 1988)
*1 amine or outer side, *2 acyl side, *3 side chain or, on linkers, in order; H or OH if unused. Where a SMILES comes first, the peptide text is derived from it. Bridges are numbered along the chain shown (N, C = ends). [ ]: non-standard residue; d: D form. X9 = O=C(CC1(S[*:3])CCC(c2ccccc2)CC1)[C@H](Cc1ccc(O)cc1)N([C@@H](Cc1ccccc1)C(=O)[*:2])[*:1]; X5 = CN1CCC(CC(=O)[C@H](Cc2ccc(O)cc2)N([C@@H](Cc2ccccc2)C(=O)[*:2])[*:1])(S[*:3])CC1; X8 = CC1CCC(CC(=O)[C@H](Cc2ccc(O)cc2)N([C@@H](Cc2ccccc2)C(=O)[*:2])[*:1])(S[*:3])CC1; X1 = CC(C)(C)C1CCC(CC(=O)[*:1])(S[*:2])CC1; X4 = O=C(CC1(S[*:2])CCC(c2ccccc2)CC1)[*:1]; X2 = CC1CCC(CC(=O)[*:1])(S[*:2])CC1; X3 = CN1CCC(CC(=O)[*:1])(S[*:2])CC1; X6 = O=C(CC1(S[*:2])CCCCC1)[*:1]

Experiments:
[1] = tested on: Rattus norvegicus; test: Antidiuretic potency was tested in rat by intravenous injection and the change of conductivity of secreted urine was measured (antagonistic experiment); format: functional
How it was run: (§1)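 Antidiuretic assay in anesthetized female Sprague-Dawley rats, with compounds given by intravenous injection. The change in conductivity of secreted urine was the effect parameter in both agonist and antagonist runs. Arginine-vasopressin (408 IU/mg) was the standard for agonism and the agonist in antagonism runs.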

[2] = tested on: Rattus norvegicus; test: Antidiuretic potency was tested in rat by intravenous injection and the change of conductivity of secreted urine was measured (agonistic experiment); format: functional; how it was run: as §1
[3] = species on record: Rattus norvegicus; test: Antagonist activity expressed as the effective dose that reduces the response to 2x units to equal response to 1x units of agonist (vasopressor assay); format: functional
How it was run: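 Vasopressor antagonism measured in anesthetized, dibenamine-treated rats, with arginine-vasopressin (408 IU/mg) as the challenging agonist. Potency is given as the effective dose (ED), the antagonist dose in nmol/kg body weight.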

[4] = tested on: Rattus norvegicus; test: Agonistic activity was determined according to a four-point dosage schedule in anesthetized rat (vasopressor assay); format: functional
[5] = tested on: Rattus norvegicus; test: Antidiuretic potency was tested in rat by intravenous injection and the change of conductivity of secreted urine was measured (antagonistic experiment); Weak, inconsistent; format: functional, organism-based; how it was run: as §1
[6] = The time for complete recovery of the AVP effect was measured; format: ADME

SMILES	Agonism [2]	ED [3]	Agonism [4]	Time [6]	other results
CN1CCC2(CC1)CC(=O)[C@H](Cc1ccc(O)cc1)N[C@@H](Cc1ccccc1)C(=O)N[C@@H](CCC(N)=O)C(=O)N[C@@H](CC(N)=O)C(=O)N[C@H](C(=O)N1CCC[C@H]1C(=O)N[C@@H](CCCN=C(N)N)C(=O)NCC(N)=O)CSS2 (H-[X5]QNCPRG-NH2; disulfide 1-4)	0.87 IU mg-1	0 nmol/kg	0.4 IU mg-1		Antagonism [1]: 0
CC1CCC2(CC1)CC(=O)[C@H](Cc1ccc(O)cc1)N[C@@H](Cc1ccccc1)C(=O)N[C@@H](CCC(N)=O)C(=O)N[C@@H](CC(N)=O)C(=O)N[C@H](C(=O)N1CCC[C@H]1C(=O)N[C@@H](CCCN=C(N)N)C(=O)NCC(N)=O)CSS2 (some centres undefined) (H-[X8]QNCPRG-NH2; disulfide 1-4)					Antagonism [5]: Weak
NC(=O)CC[C@@H]1NC(=O)[C@H](Cc2ccccc2)N[C@@H](Cc2ccc(O)cc2)C(=O)CC2(CCC(c3ccccc3)CC2)SSC[C@@H](C(=O)N2CCC[C@H]2C(=O)N[C@@H](CCCN=C(N)N)C(=O)NCC(N)=O)NC(=O)[C@H](CC(N)=O)NC1=O (some centres undefined) (H-[X9]QNCPRG-NH2; disulfide 1-4)					Antagonism [5]: Weak
COc1ccc(C[C@@H]2NC(=O)CC3(CCC(C(C)(C)C)CC3)SSC[C@@H](C(=O)N3CCC[C@H]3C(=O)N[C@@H](CCCN=C(N)N)C(=O)NCC(N)=O)NC(=O)[C@H](CC(N)=O)NC(=O)[C@H](CCC(N)=O)NC(=O)[C@H](Cc3ccccc3)NC2=O)cc1 (some centres undefined) (Y(Me)FQNCPRG-NH2; linker N-5 via X1) [listing 1 of 2 here]				> 115 min	
COc1ccc(C[C@@H]2NC(=O)CC3(CCC(C(C)(C)C)CC3)SSC[C@@H](C(=O)N3CCC[C@H]3C(=O)N[C@@H](CCCN=C(N)N)C(=O)NCC(N)=O)NC(=O)[C@H](CC(N)=O)NC(=O)[C@H](CCC(N)=O)NC(=O)[C@H](Cc3ccccc3)NC2=O)cc1 (some centres undefined) (Y(Me)FQNCPRG-NH2; linker N-5 via X1) [listing 2 of 2 here]	0.095 IU mg-1	1 nmol/kg	0 IU mg-1		Antagonism [1]: 0
COc1ccc(C[C@@H]2NC(=O)CC3(CCC(C)CC3)SSC[C@@H](C(=O)N3CCC[C@H]3C(=O)N[C@@H](CCCN=C(N)N)C(=O)NCC(N)=O)NC(=O)[C@H](CC(N)=O)NC(=O)[C@H](CCC(N)=O)NC(=O)[C@H](Cc3ccccc3)NC2=O)cc1 (some centres undefined) (Y(Me)FQNCPRG-NH2; linker N-5 via X2) [listing 1 of 2 here]				> 140 min	
COc1ccc(C[C@@H]2NC(=O)CC3(CCC(C)CC3)SSC[C@@H](C(=O)N3CCC[C@H]3C(=O)N[C@@H](CCCN=C(N)N)C(=O)NCC(N)=O)NC(=O)[C@H](CC(N)=O)NC(=O)[C@H](CCC(N)=O)NC(=O)[C@H](Cc3ccccc3)NC2=O)cc1 (some centres undefined) (Y(Me)FQNCPRG-NH2; linker N-5 via X2) [listing 2 of 2 here]	0.7 IU mg-1	1.5 nmol/kg	0 IU mg-1		Antagonism [1]: 0
COc1ccc(C[C@@H]2NC(=O)CC3(CCN(C)CC3)SSC[C@@H](C(=O)N3CCC[C@H]3C(=O)N[C@@H](CCCN=C(N)N)C(=O)NCC(N)=O)NC(=O)[C@H](CC(N)=O)NC(=O)[C@H](CCC(N)=O)NC(=O)[C@H](Cc3ccccc3)NC2=O)cc1 (Y(Me)FQNCPRG-NH2; linker N-5 via X3) [listing 1 of 2 here]				110 min	
COc1ccc(C[C@@H]2NC(=O)CC3(CCN(C)CC3)SSC[C@@H](C(=O)N3CCC[C@H]3C(=O)N[C@@H](CCCN=C(N)N)C(=O)NCC(N)=O)NC(=O)[C@H](CC(N)=O)NC(=O)[C@H](CCC(N)=O)NC(=O)[C@H](Cc3ccccc3)NC2=O)cc1 (Y(Me)FQNCPRG-NH2; linker N-5 via X3) [listing 2 of 2 here]	0.23 IU mg-1	3.6 nmol/kg	0 IU mg-1		
COc1ccc(C[C@@H]2NC(=O)CC3(CCC(c4ccccc4)CC3)SSC[C@@H](C(=O)N3CCC[C@H]3C(=O)N[C@@H](CCCN=C(N)N)C(=O)NCC(N)=O)NC(=O)[C@H](CC(N)=O)NC(=O)[C@H](CCC(N)=O)NC(=O)[C@H](Cc3ccccc3)NC2=O)cc1 (some centres undefined) (Y(Me)FQNCPRG-NH2; linker N-5 via X4) [listing 1 of 2 here]				> 180 min	
COc1ccc(C[C@@H]2NC(=O)CC3(CCC(c4ccccc4)CC3)SSC[C@@H](C(=O)N3CCC[C@H]3C(=O)N[C@@H](CCCN=C(N)N)C(=O)NCC(N)=O)NC(=O)[C@H](CC(N)=O)NC(=O)[C@H](CCC(N)=O)NC(=O)[C@H](Cc3ccccc3)NC2=O)cc1 (some centres undefined) (Y(Me)FQNCPRG-NH2; linker N-5 via X4) [listing 2 of 2 here]	1.6 IU mg-1	2 nmol/kg	0 IU mg-1		
COc1ccc(C[C@@H]2NC(=O)CC3(CCCCC3)SSC[C@@H](C(=O)N3CCC[C@H]3C(=O)N[C@@H](CCCN=C(N)N)C(=O)NCC(N)=O)NC(=O)[C@H](CC(N)=O)NC(=O)[C@H](CCC(N)=O)NC(=O)[C@H](Cc3ccccc3)NC2=O)cc1 (Y(Me)FQNCPRG-NH2; linker N-5 via X6) [listing 1 of 2 here]				126 min	
COc1ccc(C[C@@H]2NC(=O)CC3(CCCCC3)SSC[C@@H](C(=O)N3CCC[C@H]3C(=O)N[C@@H](CCCN=C(N)N)C(=O)NCC(N)=O)NC(=O)[C@H](CC(N)=O)NC(=O)[C@H](CCC(N)=O)NC(=O)[C@H](Cc3ccccc3)NC2=O)cc1 (Y(Me)FQNCPRG-NH2; linker N-5 via X6) [listing 2 of 2 here]			0 IU mg-1		
CC(C)(C)C1CCC2(CC1)CC(=O)N[C@@H](Cc1ccc(O)cc1)C(=O)N[C@@H](Cc1ccccc1)C(=O)N[C@@H](CCC(N)=O)C(=O)N[C@@H](CC(N)=O)C(=O)N[C@H](C(=O)N1CCC[C@H]1C(=O)N[C@@H](CCCN=C(N)N)C(=O)NCC(N)=O)CSS2 (some centres undefined) (YFQNCPRG-NH2; linker N-5 via X1) [listing 1 of 2 here]				125 min	
CC(C)(C)C1CCC2(CC1)CC(=O)N[C@@H](Cc1ccc(O)cc1)C(=O)N[C@@H](Cc1ccccc1)C(=O)N[C@@H](CCC(N)=O)C(=O)N[C@@H](CC(N)=O)C(=O)N[C@H](C(=O)N1CCC[C@H]1C(=O)N[C@@H](CCCN=C(N)N)C(=O)NCC(N)=O)CSS2 (some centres undefined) (YFQNCPRG-NH2; linker N-5 via X1) [listing 2 of 2 here]	0.13 IU mg-1	2 nmol/kg	0.04 IU mg-1		Antagonism [1]: 0
CC1CCC2(CC1)CC(=O)N[C@@H](Cc1ccc(O)cc1)C(=O)N[C@@H](Cc1ccccc1)C(=O)N[C@@H](CCC(N)=O)C(=O)N[C@@H](CC(N)=O)C(=O)N[C@H](C(=O)N1CCC[C@H]1C(=O)N[C@@H](CCCN=C(N)N)C(=O)NCC(N)=O)CSS2 (some centres undefined) (YFQNCPRG-NH2; linker N-5 via X2) [listing 1 of 2 here]				214 min	
CC1CCC2(CC1)CC(=O)N[C@@H](Cc1ccc(O)cc1)C(=O)N[C@@H](Cc1ccccc1)C(=O)N[C@@H](CCC(N)=O)C(=O)N[C@@H](CC(N)=O)C(=O)N[C@H](C(=O)N1CCC[C@H]1C(=O)N[C@@H](CCCN=C(N)N)C(=O)NCC(N)=O)CSS2 (some centres undefined) (YFQNCPRG-NH2; linker N-5 via X2) [listing 2 of 2 here]	0.14 IU mg-1	1.04 nmol/kg	0 IU mg-1		
NC(=O)CC[C@@H]1NC(=O)[C@H](Cc2ccccc2)NC(=O)[C@H](Cc2ccc(O)cc2)NC(=O)CC2(CCC(c3ccccc3)CC2)SSC[C@@H](C(=O)N2CCC[C@H]2C(=O)N[C@@H](CCCN=C(N)N)C(=O)NCC(N)=O)NC(=O)[C@H](CC(N)=O)NC1=O (some centres undefined) (YFQNCPRG-NH2; linker N-5 via X4) [listing 1 of 2 here]				> 180 min	
NC(=O)CC[C@@H]1NC(=O)[C@H](Cc2ccccc2)NC(=O)[C@H](Cc2ccc(O)cc2)NC(=O)CC2(CCC(c3ccccc3)CC2)SSC[C@@H](C(=O)N2CCC[C@H]2C(=O)N[C@@H](CCCN=C(N)N)C(=O)NCC(N)=O)NC(=O)[C@H](CC(N)=O)NC1=O (some centres undefined) (YFQNCPRG-NH2; linker N-5 via X4) [listing 2 of 2 here]	0.44 IU mg-1	2 nmol/kg	0 IU mg-1		
